The source made the active and inactive calls.
Experiments:
Mus musculus [1] = test: Antinociceptive activity in albino CD-1 mouse assessed as reduction in licking and biting time during phase 2 at 114.68 mg/kg, ip administered 30 mins prior to formalin challenge measured between 25.0 to 30.0 mins relative to control; type: functional; set-up: scale not given: the % may be the effect or the level left
Mus musculus [2] = test: Neurotoxicity in albino CD-1 mouse assessed as motor performance by measuring time spent in chimney at 114.68 mg/kg, ip administered 30 mins prior to chimney test (reference value: 6.29 +/- 2.48 sec); type: toxicity, organism-based; details: in vivo
Mus musculus [3] = test: Anticonvulsant activity in ip dosed albino CD-1 mouse assessed as protection against maximal electroshock-induced seizure; type: functional; details: CD-1, ip
Summary of the method: (§1)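 Quantitative work at time of peak effect previously estimated in screening; groups of six mice given various i.p. doses until ≥3 points within 10–90% seizure protection (MES or scPTZ) or minimal motor impairment on rotarod (10 rpm, failure to hold ≥1 min).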

Mus musculus [4] = test: Anticonvulsant activity in albino CD-1 mouse assessed as protection against subcutaneous pentylenetetrazole-induced seizure at 30 to 300 mg/kg, ip measured after 0.5 hrs; type: functional
Summary of the method: (§2)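 Male CD-1 mice given compound i.p. (0.5% methylcellulose suspension) at 30, 100, 300 mg/kg, four per group; pentylenetetrazole 85 mg/kg s.c. at 0.5 or 2 h. Absence of clonic convulsions (≥5 s) over 30 min observation counts as protection. Minimum active dose reported.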

Mus musculus [5] = test: Antinociceptive activity in albino CD-1 mouse assessed as reduction in licking and biting time during phase 2 at 114.68 mg/kg, ip administered 30 mins prior to formalin challenge measured between 15.0 to 20.0 mins relative to control; type: functional; set-up: scale not given: the % may be the effect or the level left
Mus musculus [6] = test: Antinociceptive activity in albino CD-1 mouse assessed as reduction in licking and biting time during phase 1 at 114.68 mg/kg, ip administered 30 mins prior to formalin challenge relative to control; type: functional; set-up: scale not given: the % may be the effect or the level left
[7] = Protective index, ratio of TD50 for neurotoxicity in ip dosed albino CD-1 mouse to ED50 for anticonvulsant activity in ip dosed subcutaneous pentylenetetrazole-induced seizure albino CD-1 mouse model; type: toxicity, organism-based; details: in vivo, read-out: Ratio TD50/ED50
Summary of the method: (§3)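 Protective index computed as TD50 (rotarod) divided by ED50 (MES or scPTZ), both from probit analysis on groups of six i.p.-dosed mice.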

Rattus norvegicus = organism: Rattus norvegicus; test: Displacement of [3H]BTX from voltage-sensitive sodium channel site2 in rat cerebral cortex at 100 uM measured after 60.0 mins by scintillation counting; type: tissue-based
Mus musculus [8] = test: Anticonvulsant activity in albino CD-1 mouse assessed as protection against maximal electroshock-induced seizure at 30 to 300 mg/kg, ip measured after 0.5 hrs; type: functional; details: CD-1, ip, read-out: MED
Summary of the method: (§4)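 Male CD-1 mice (16–26 g), compound suspended in 0.5% methylcellulose/water, i.p. at 30, 100, 300 mg/kg; four mice per group, each used once. Electroconvulsion by electrical stimulus 0.2 s at 50 Hz; protection scored at 0.5 and 2 h. Value is minimum dose showing activity.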

Mus musculus [9] = test: Neurotoxicity in albino CD-1 mouse assessed as motor impairment at 30 to 300 mg/kg mg/kg, ip measured after 2 hrs by rotarod test; type: toxicity, organism-based; details: in vivo
Summary of the method: (§5)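 Rotarod in male CD-1 mice at 0.5 and 2 h after i.p. 30, 100 or 300 mg/kg (methylcellulose suspension); motor impairment = inability to keep balance on rod turning at 10 rpm for at least 1 min. Minimum neurotoxic dose reported.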

[10] = Protective index, ratio of TD50 for neurotoxicity in ip dosed albino CD-1 mouse to ED50 for anticonvulsant activity in ip dosed maximal electoshock-induced seizure albino CD-1 mouse model; type: toxicity, organism-based; details: in vivo, read-out: Ratio TD50/ED50; summary of the method: as §3
Mus musculus [11] = test: Antinociceptive activity in albino CD-1 mouse assessed as reduction in licking and biting time during phase 2 at 114.68 mg/kg, ip administered 30 mins prior to formalin challenge measured between 15.0 to 30.0 mins relative to control; type: functional; set-up: scale not given: the % may be the effect or the level left
Mus musculus [12] = test: Anticonvulsant activity in ip dosed albino CD-1 mouse assessed as protection against subcutaneous pentylenetetrazole-induced seizure measured as time to peak effect; type: functional; summary of the method: as §1
Mus musculus [13] = test: Anticonvulsant activity in ip dosed albino CD-1 mouse assessed as protection against maximal electroshock-induced seizure measured as time to peak effect; type: functional; summary of the method: as §1
[14] = Neurotoxicity in ip dosed albino CD-1 mouse assessed as motor impairment by rotarod test; type: toxicity, organism-based; details: in vivo; summary of the method: as §1
Mus musculus [15] = test: Anticonvulsant activity in albino CD-1 mouse assessed as protection against maximal electroshock-induced seizure at 30 to 300 mg/kg, ip measured after 2.0 hrs; type: functional; details: for minimal effective dose: CD-1, ip, read-out: MED; summary of the method: as §4
Mus musculus [16] = test: Neurotoxicity in albino CD-1 mouse assessed as motor impairment at 30 to 300 mg/kg mg/kg, ip measured after 0.5 hrs by rotarod test; type: toxicity, organism-based; details: in vivo; summary of the method: as §5
Mus musculus [17] = test: Anticonvulsant activity in albino CD-1 mouse assessed as protection against subcutaneous pentylenetetrazole-induced seizure at 30 to 300 mg/kg, ip measured after 2.0 hrs; type: functional; summary of the method: as §2
Mus musculus [18] = test: Anticonvulsant activity in ip dosed albino CD-1 mouse assessed as protection against subcutaneous pentylenetetrazole-induced seizure; type: functional; summary of the method: as §1
Mus musculus [19] = test: Antinociceptive activity in albino CD-1 mouse assessed as reduction in licking and biting time during phase 2 at 104.11 mg/kg, ip administered 2.0 hrs prior to formalin challenge measured between 15.0 to 20.0 mins relative to control; type: functional; set-up: scale not given: the % may be the effect or the level left
Mus musculus [20] = test: Anticonvulsant activity in ip dosed albino CD-1 mouse assessed as protection against 6 Hz current-induced seizure measured after 0.5 hrs; type: functional; details: CD-1, ip, read-out: MED
Summary of the method: (§6)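 6-Hz psychomotor test: corneal stimulation 32 mA, 0.2 ms monopolar rectangular pulses at 6 Hz for 3 s, mice restrained then released to observation cage. Protected if normal exploratory behaviour resumes within 10 s. Doses 30, 100, 300 mg/kg i.p.; read at 0.5 and 2 h; minimum active dose.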

Mus musculus [21] = test: Antinociceptive activity in albino CD-1 mouse assessed as reduction in licking and biting time during phase 1 at 104.11 mg/kg, ip administered 2.0 hrs prior to formalin challenge relative to control; type: functional; set-up: scale not given: the % may be the effect or the level left
Mus musculus [22] = test: Anticonvulsant activity in ip dosed albino CD-1 mouse assessed as protection against 6 Hz current-induced seizure measured after 2.0 hrs; type: functional; summary of the method: as §6
Mus musculus [23] = test: Antinociceptive activity in albino CD-1 mouse assessed as reduction in licking and biting time during phase 2 at 104.11 mg/kg, ip administered 2.0 hrs prior to formalin challenge measured between 15.0 to 30.0 mins relative to control; type: functional; set-up: scale not given: the % may be the effect or the level left
Mus musculus [24] = test: Neurotoxicity in albino CD-1 mouse assessed as motor performance by measuring time spent in chimney at 104.11 mg/kg, ip administered 2.0 hrs prior to chimney test (reference value: 6.29 +/- 2.48 sec); type: toxicity, organism-based; details: in vivo
Mus musculus [25] = test: Antinociceptive activity in albino CD-1 mouse assessed as reduction in licking and biting time during phase 2 at 104.11 mg/kg, ip administered 2.0 hrs prior to formalin challenge measured between 20.0 to 25.0 mins relative to control; type: functional; set-up: scale not given: the % may be the effect or the level left
Vibrio harveyi [26] = test: Antimutagenic activity in Vibrio harveyi BB7XM assessed as inhibition of nitroquinoline-N-oxide-induced revertant colonies; type: functional
Summary of the method: (§7)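 Revertants induced by 4-nitroquinoline-N-oxide (final 40 ng/ml) with versus without test compound; TA100 at 37 °C, V. harveyi strains at 30 °C in BOSS medium. Three independent repetitions; inhibition % = 100 − (R1/R2 × 100); 25–40% moderate, ≥40% strong.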

Vibrio harveyi [27] = test: Mutagenic activity in Vibrio harveyi BB7XM assessed as mutagenicity index at 40 ng/ml; type: organism-based; details: in vivo
Summary of the method: (§8)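 Ames TA100 liquid pre-incubation (minimal medium, 37 °C) and V. harveyi assay (BOSS medium, 30 °C); test at 40 ng/ml, triplicate. Mutagenic index = induced revertants / spontaneous revertants (DMSO control); M.I. ≥2 considered mutagenic.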

Mus musculus [28] = test: Antinociceptive activity in albino CD-1 mouse assessed as reduction in licking and biting time during phase 2 at 97.51 mg/kg, ip administered 30 mins prior to formalin challenge measured between 15.0 to 30.0 mins relative to control; type: functional; set-up: scale not given: the % may be the effect or the level left
Salmonella typhimurium [29] = test: Antimutagenic activity in Salmonella typhimurium TA100 assessed as inhibition of nitroquinoline-N-oxide-induced revertant colonies by Ames test; type: functional, Salmonella enterica subsp. enterica serovar Typhimurium; summary of the method: as §7
Vibrio harveyi [30] = test: Mutagenic activity in Vibrio harveyi BB7 assessed as mutagenicity index at 40 ng/ml; type: organism-based; details: in vivo; summary of the method: as §8
Vibrio harveyi [31] = test: Antimutagenic activity in Vibrio harveyi BB7 assessed as inhibition of nitroquinoline-N-oxide-induced revertant colonies; type: functional; summary of the method: as §7
Mus musculus [32] = test: Antinociceptive activity in albino CD-1 mouse assessed as reduction in licking and biting time during phase 2 at 97.51 mg/kg, ip administered 30 mins prior to formalin challenge measured between 15.0 to 20.0 mins relative to control; type: functional; set-up: scale not given: the % may be the effect or the level left
Mus musculus [33] = test: Antinociceptive activity in albino CD-1 mouse assessed as reduction in licking and biting time during phase 1 at 97.51 mg/kg, ip administered 30 mins prior to formalin challenge relative to control; type: functional; set-up: scale not given: the % may be the effect or the level left
Mus musculus [34] = test: Antinociceptive activity in albino CD-1 mouse assessed as reduction in licking and biting time during phase 2 at 97.51 mg/kg, ip administered 30 mins prior to formalin challenge measured between 20.0 to 25.0 mins relative to control; type: functional; set-up: scale not given: the % may be the effect or the level left
Salmonella typhimurium [35] = test: Mutagenic activity in Salmonella typhimurium TA100 assessed as mutagenicity index at 40 ng/ml by Ames test; type: toxicity, organism-based; details: salmonella enterica subsp. enterica serovar typhimurium; summary of the method: as §8
Mus musculus [36] = test: Antinociceptive activity in albino CD-1 mouse assessed as reduction in licking and biting time during phase 2 at 97.51 mg/kg, ip administered 30 mins prior to formalin challenge measured between 25.0 to 30.0 mins relative to control; type: functional; set-up: scale not given: the % may be the effect or the level left
Mus musculus [37] = test: Neurotoxicity in albino CD-1 mouse assessed as motor performance by measuring time spent in chimney at 97.51 mg/kg, ip administered 30 mins prior to chimney test (reference value: 6.29 +/- 2.48 sec); type: toxicity, organism-based; details: in vivo

SMILES | ED50 (Mus musculus [3]) | inhibition (Rattus norvegicus) | minimal effective dose (Mus musculus [8]) | MTC (Mus musculus [9]) | selectivity ratio [10] | Time (Mus musculus [12]) | Time (Mus musculus [13]) | TD50 [14] | MTC (Mus musculus [16]) | MED (Mus musculus [4]) | minimal effective dose (Mus musculus [20]) | minimal effective dose (Mus musculus [15]) | MED (Mus musculus [17]) | other results
CC1(c2ccccc2)CC(=O)N(CC(=O)N2CCN(c3ccccc3F)CC2)C1=O (stereo not drawn) | 115 mg/kg | 56.1% | 100 mg/kg | 300 mg/kg | 2.64 | 0.5 h | 0.5 h | 302 mg/kg | 300 mg/kg | – | – | – | – | Activity (Mus musculus [1]): 81%; Time (Mus musculus [2]): 6.5 s; minimal effective dose (Mus musculus [4]; CD-1, 0.5 h, read-out: MED): 100 mg/kg; Activity (Mus musculus [5]): 98%; Activity (Mus musculus [6]): 73.3%; selectivity ratio [7]: 3.11; Activity (Mus musculus [11]): 87.1%; MED (Mus musculus [15]): inactive; minimal effective dose (Mus musculus [17]; CD-1, 2 h, read-out: MED): 300 mg/kg; ED50 (Mus musculus [18]): 97.1 mg/kg
CC1(c2ccccc2)CC(=O)N(CC(=O)N2CCN(c3ccc(F)cc3)CC2)C1=O (stereo not drawn) | 104 mg/kg | – | 100 mg/kg | 300 mg/kg | 2.37 | 2 h | 2 h | 248 mg/kg | 300 mg/kg | inactive | 300 mg/kg | 100 mg/kg | inactive | Activity (Mus musculus [19]): 95%; Activity (Mus musculus [21]): 60%; minimal effective dose (Mus musculus [22]; CD-1, ip, read-out: MED): 300 mg/kg; Activity (Mus musculus [23]): 82.3%; Time (Mus musculus [24]): 6.14 s; Activity (Mus musculus [25]): 95%
COc1ccccc1N1CCN(C(=O)CN2C(=O)CC(C)(c3ccccc3)C2=O)CC1 (stereo not drawn) | 97.5 mg/kg | 44.6% | 100 mg/kg | 300 mg/kg | 2.46 | 0.5 h | 0.5 h | 240 mg/kg | 300 mg/kg | inactive | 100 mg/kg | 300 mg/kg | inactive | inhibition (INH) (Vibrio harveyi [26]): 51%; Activity_index (Vibrio harveyi [27]): 0.9; Activity (Mus musculus [28]): 99.3%; inhibition (INH) (Salmonella typhimurium [29]): 42%; Activity_index (Vibrio harveyi [30]): 1.2; inhibition (INH) (Vibrio harveyi [31]): 45%; Activity (Mus musculus [32]): 100%; MED (Mus musculus [22]): inactive; Activity (Mus musculus [33]): 85.5%; Activity (Mus musculus [34]): 100%; Activity_index (Salmonella typhimurium [35]): 0.6; Activity (Mus musculus [36]): 98%; Time (Mus musculus [37]): 8.43 s
